From ChEMBL document CHEMBL1144700, “Synthesis of new N-phenylpyrazole derivatives with potent antimicrobial activity” (2008)
In brackets after ≈: the same amount, converted by molar mass.

Tests used:
Format in all cases: functional
Pseudomonas aeruginosa = assay: Antibacterial activity against Pseudomonas aeruginosa after 24 hrs by agar diffusion test
Outline: (§1)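 Disc diffusion: organism culture swabbed dry onto prepared agar plates; sterile 9.6 mm discs soaked in compound solution (stock 0.5 g in 10 ml DMF), dried and laid on the inoculated surface. Standard antimicrobial disc placed at the plate centre. Incubation at 37 °C for 24 h.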

Staphylococcus aureus = assay: Antibacterial activity against Staphylococcus aureus after 24 hrs by agar diffusion test; outline: as §1
Candida albicans = assay: Antifungal activity against Candida albicans after 24 hrs by agar diffusion test; outline: as §1
Aspergillus fumigatus [1] = assay: Antifungal activity against Aspergillus fumigatus after 24 hrs by agar diffusion test; outline: as §1
Aspergillus fumigatus [2] = assay: Antifungal activity against Aspergillus fumigatus after 72 hrs
Outline: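 Microwell growth assay with conidia from 48 h Sabouraud agar cultures, final 5 × 10³ conidia per well. Medium-only and fluconazole-range controls included. Incubated at 23 °C for 72 h with growth checked every 24 h, then read as absorbance at 620 nm. Each concentration run in triplicate and the experiment repeated three times.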

| MIC (Aspergillus fumigatus [2]) | Structure (SMILES) | inhibition zone (IZ) (Pseudomonas aeruginosa) | inhibition zone (IZ) (Staphylococcus aureus) | inhibition zone (IZ) (Candida albicans) | inhibition zone (IZ) (Aspergillus fumigatus [1]) |
| --- | --- | --- | --- | --- | --- |
| – | Cc1c(-c2csc(N)n2)c(C(=O)Nc2ccccc2)nn1-c1ccccc1 | 18 mm/mg | 13 mm/mg | 13 mm/mg | 0 mm/mg |
| – | Cc1c(-c2ccccc2)nn2c(-c3c(C(=O)Nc4ccccc4)nn(-c4ccccc4)c3C)ccnc12 | 0 mm/mg | 8 mm/mg | 10 mm/mg | 0 mm/mg |
| – | Cc1c(-c2cnc3sc4ccccc4n23)c(C(=O)Nc2ccccc2)nn1-c1ccccc1 | 10 mm/mg | 12 mm/mg | 12 mm/mg | 0 mm/mg |
| – | Cc1c(-c2ccon2)c(C(=O)Nc2ccccc2)nn1-c1ccccc1 | 13 mm/mg | 13 mm/mg | 13 mm/mg | 0 mm/mg |
| – | Cc1c(-c2cc[nH]n2)c(C(=O)Nc2ccccc2)nn1-c1ccccc1 | 13 mm/mg | 13 mm/mg | 12 mm/mg | 0 mm/mg |
| 25 µg/mL (≈ 62.8 µM) | Cc1c(C(=O)CBr)c(C(=O)Nc2ccccc2)nn1-c1ccccc1 | 20 mm/mg | 18 mm/mg | 16 mm/mg | 12 mm/mg |
| – | Cc1c(-c2cnc3ccccc3n2)c(C(=O)Nc2ccccc2)nn1-c1ccccc1 | 10 mm/mg | 11 mm/mg | 10 mm/mg | 0 mm/mg |
| – | Cc1c(C(=O)/C=C/NNC(N)=S)c(C(=O)Nc2ccccc2)nn1-c1ccccc1 | 8 mm/mg | 10 mm/mg | 12 mm/mg | 0 mm/mg |
| – | Cc1c(C(=O)CC2C(=O)CC(C)(C)CC2=O)c(C(=O)Nc2ccccc2)nn1-c1ccccc1 | 0 mm/mg | 11 mm/mg | 10 mm/mg | 0 mm/mg |
| – | Cc1c(C(=O)/C=C/N(C)C)c(C(=O)Nc2ccccc2)nn1-c1ccccc1 | 14 mm/mg | 14 mm/mg | 15 mm/mg | 0 mm/mg |
| – | Cc1c(-c2ccc(Cl)cc2)nn2c(-c3c(C(=O)Nc4ccccc4)nn(-c4ccccc4)c3C)ccnc12 | 0 mm/mg | 10 mm/mg | 10 mm/mg | 0 mm/mg |
| – | Cc1c(-c2ccnc3nncn23)c(C(=O)Nc2ccccc2)nn1-c1ccccc1 | 13 mm/mg | 13 mm/mg | 12 mm/mg | 0 mm/mg |
| – | CC(=O)c1c(C(=O)Nc2ccccc2)nn(-c2ccccc2)c1C | 17 mm/mg | 21 mm/mg | 15 mm/mg | 0 mm/mg |
| 11 µg/mL (≈ 11.9 µM) | C[C@@H]1[C@H](O)[C@@H](C)/C=C/C=C/C=C/C=C/C=C/C=C/C=C/[C@H](O[C@@H]2O[C@H](C)[C@@H](O)[C@H](N)[C@@H]2O)C[C@@H]2O[C@](O)(C[C@@H](O)C[C@@H](O)[C@H](O)CC[C@@H](O)C[C@@H](O)CC(=O)O[C@H]1C)C[C@H](O)[C@H]2C(=O)O [AMPHOTERICIN B] | – | – | – | – |
| – | O=C(N[C@H](CO)[C@H](O)c1ccc([N+](=O)[O-])cc1)C(Cl)Cl [CHLORAMPHENICOL] | 20 mm/mg | 21 mm/mg | – | – |
| 27.5 µg/mL (≈ 66.1 µM) | Clc1ccc(COC(Cn2ccnc2)c2ccc(Cl)cc2Cl)c(Cl)c1 (centres undefined) [MICONAZOLE] | – | – | – | – |
| – | CN(C/C=C/C#CC(C)(C)C)Cc1cccc2ccccc12 [TERBINAFINE] | – | – | 10 mm/mg | 10 mm/mg |
